Measured values: ChEMBL document CHEMBL5058577, “EUbOPEN Chemogenomics Library 2 (Multiplex)” (2022)

System: HEK-293T
Test: Multiplex assay against HEK293T
Type: toxicity, cell-based
Conditions: human
Method in brief: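 Hoechst33342, BioTracker Green Microtubule Cytoskeleton Dye, MitoTracker Red and Annexin V Alexa Fluor 680 were added to live cells at seeding, and imaging on a CQ1 microscope at 37°C and 5% CO2 followed compound addition. Gating by CellPathfinder machine learning separated cells into Hoechst high-intensity objects or normal cells, then normal cells into healthy, pyknosed or fragmented nuclei, then pyknosed cells into mitotic or apoptotic. Per cents of healthy-nucleus cells are reported for the tubulin, mitochondrial-mass and membrane-permeability phenotypes.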

[1] = 12 h, 1 µM, compound concentration 1 uM, replicate 1
[2] = 12 h, 1 µM, compound concentration 1 uM, replicate 2
[3] = 12 h, 10 µM, compound concentration 10 uM, replicate 1
[4] = 12 h, 10 µM, compound concentration 10 uM, replicate 2
[5] = 24 h, 1 µM, compound concentration 1 uM, replicate 1
[6] = 24 h, 1 µM, compound concentration 1 uM, replicate 2
[7] = 24 h, 10 µM, compound concentration 10 uM, replicate 1
[8] = 24 h, 10 µM, compound concentration 10 uM, replicate 2
[9] = 48 h, 1 µM, compound concentration 1 uM, replicate 1
[10] = 48 h, 1 µM, compound concentration 1 uM, replicate 2
[11] = 48 h, 10 µM, compound concentration 10 uM, replicate 1
[12] = 48 h, 10 µM, compound concentration 10 uM, replicate 2

## COCCn1c(C)c(C)s/c1=N\C(=O)C1C(C)(C)C1(C)C
[1]
  Population Apoptotic (%): 37%
  Population Fragmented Nuclei (%): 10%
  Population Healthy Nuclei (%): 77%
  Population Hoechst High Intensity Objects (%): 6%
  Population Membrane Permeable-Phenotype (%): 0%
  Population Mitochondria Different-Phenotype (%): 45%
  Population Mitotic Cells (%): 62%
  Population Normal (%): 93%
  Population Pyknosed Nuclei (%): 12%
  Population Tubulin-Different-Phenotype (%): 29%
  Total Cell Count: 335
[2]
  Population Apoptotic (%): 41%
  Population Fragmented Nuclei (%): 5%
  Population Healthy Nuclei (%): 82%
  Population Hoechst High Intensity Objects (%): 4%
  Population Mitochondria Different-Phenotype (%): 77%
  Population Mitotic Cells (%): 58%
  Population Normal (%): 95%
  Population Tubulin-Different-Phenotype (%): 26%
  Total Cell Count: 304
[3]
  Population Apoptotic (%): 77%
  Population Fragmented Nuclei (%): 33%
  Population Healthy Nuclei (%): 52%
  Population Hoechst High Intensity Objects (%): 18%
  Population Membrane Permeable-Phenotype (%): 0%
  Population Mitochondria Different-Phenotype (%): 91%
  Population Mitotic Cells (%): 22%
  Population Normal (%): 81%
  Population Pyknosed Nuclei (%): 13%
  Population Tubulin-Different-Phenotype (%): 67%
  Total Cell Count: 80
[4]
  Population Apoptotic (%): 53%
  Population Fragmented Nuclei (%): 8%
  Population Healthy Nuclei (%): 75%
  Population Hoechst High Intensity Objects (%): 11%
  Population Mitochondria Different-Phenotype (%): 72%
  Population Mitotic Cells (%): 46%
  Population Normal (%): 88%
  Population Pyknosed Nuclei (%): 16%
  Population Tubulin-Different-Phenotype (%): 38%
  Total Cell Count: 315
[5]
  Population Apoptotic (%): 19%
  Population Fragmented Nuclei (%): 7%
  Population Healthy Nuclei (%): 81%
  Population Hoechst High Intensity Objects (%): 4%
  Population Membrane Permeable-Phenotype (%): 0%
  Population Mitochondria Different-Phenotype (%): 26%
  Population Mitotic Cells (%): 80%
  Population Normal (%): 95%
  Population Pyknosed Nuclei (%): 11%
  Population Tubulin-Different-Phenotype (%): 20%
  Total Cell Count: 447
[6]
  Population Apoptotic (%): 35%
  Population Fragmented Nuclei (%): 8%
  Population Hoechst High Intensity Objects (%): 7%
  Population Mitochondria Different-Phenotype (%): 47%
  Population Mitotic Cells (%): 64%
  Population Normal (%): 92%
  Population Pyknosed Nuclei (%): 10%
  Population Tubulin-Different-Phenotype (%): 17%
  Total Cell Count: 383
[7]
  Population Apoptotic (%): 71%
  Population Fragmented Nuclei (%): 30%
  Population Healthy Nuclei (%): 61%
  Population Hoechst High Intensity Objects (%): 15%
  Population Membrane Permeable-Phenotype (%): 0%
  Population Mitochondria Different-Phenotype (%): 53%
  Population Mitotic Cells (%): 28%
  Population Normal (%): 84%
  Population Pyknosed Nuclei (%): 8%
  Population Tubulin-Different-Phenotype (%): 36%
  Total Cell Count: 101
[8]
  Population Apoptotic (%): 45%
  Population Fragmented Nuclei (%): 11%
  Population Healthy Nuclei (%): 75%
  Population Hoechst High Intensity Objects (%): 7%
  Population Mitochondria Different-Phenotype (%): 62%
  Population Mitotic Cells (%): 54%
  Population Normal (%): 92%
  Population Pyknosed Nuclei (%): 13%
  Population Tubulin-Different-Phenotype (%): 30%
  Total Cell Count: 376
[9]
  Population Apoptotic (%): 20%
  Population Fragmented Nuclei (%): 13%
  Population Healthy Nuclei (%): 75%
  Population Hoechst High Intensity Objects (%): 3%
  Population Membrane Permeable-Phenotype (%): 0%
  Population Mitochondria Different-Phenotype (%): 22%
  Population Mitotic Cells (%): 79%
  Population Normal (%): 96%
  Population Pyknosed Nuclei (%): 11%
  Population Tubulin-Different-Phenotype (%): 14%
  Total Cell Count: 649
[10]
  Population Apoptotic (%): 45%
  Population Fragmented Nuclei (%): 11%
  Population Healthy Nuclei (%): 81%
  Population Mitochondria Different-Phenotype (%): 31%
  Population Mitotic Cells (%): 55%
  Population Normal (%): 97%
  Population Pyknosed Nuclei (%): 7%
  Population Tubulin-Different-Phenotype (%): 12%
  Total Cell Count: 567
[11]
  Population Apoptotic (%): 60%
  Population Fragmented Nuclei (%): 18%
  Population Healthy Nuclei (%): 73%
  Population Hoechst High Intensity Objects (%): 2%
  Population Membrane Permeable-Phenotype (%): 2%
  Population Mitochondria Different-Phenotype (%): 30%
  Population Mitotic Cells (%): 40%
  Population Normal (%): 97%
  Population Pyknosed Nuclei (%): 8%
  Population Tubulin-Different-Phenotype (%): 31%
  Total Cell Count: 191
[12]
  Population Apoptotic (%): 38%
  Population Fragmented Nuclei (%): 13%
  Population Healthy Nuclei (%): 79%
  Population Hoechst High Intensity Objects (%): 4%
  Population Membrane Permeable-Phenotype (%): 0%
  Population Mitochondria Different-Phenotype (%): 46%
  Population Mitotic Cells (%): 61%
  Population Normal (%): 95%
  Population Pyknosed Nuclei (%): 6%
  Population Tubulin-Different-Phenotype (%): 24%
  Total Cell Count: 493

## CN(C)C(=O)Cn1cc(-c2ccc(-c3nnc4ccccn34)cc2)cn1
[1]
  Population Apoptotic (%): 31%
  Population Fragmented Nuclei (%): 7%
  Population Healthy Nuclei (%): 80%
  Population Hoechst High Intensity Objects (%): 9%
  Population Membrane Permeable-Phenotype (%): 0%
  Population Mitochondria Different-Phenotype (%): 40%
  Population Mitotic Cells (%): 68%
  Population Normal (%): 90%
  Population Pyknosed Nuclei (%): 11%
  Population Tubulin-Different-Phenotype (%): 32%
  Total Cell Count: 432
[2]
  Population Apoptotic (%): 43%
  Population Healthy Nuclei (%): 79%
  Population Hoechst High Intensity Objects (%): 10%
  Population Mitochondria Different-Phenotype (%): 59%
  Population Mitotic Cells (%): 56%
  Population Normal (%): 89%
  Population Pyknosed Nuclei (%): 12%
  Population Tubulin-Different-Phenotype (%): 27%
  Total Cell Count: 337
[3]
  Population Apoptotic (%): 32%
  Population Fragmented Nuclei (%): 9%
  Population Healthy Nuclei (%): 76%
  Population Hoechst High Intensity Objects (%): 7%
  Population Membrane Permeable-Phenotype (%): 0%
  Population Mitochondria Different-Phenotype (%): 61%
  Population Mitotic Cells (%): 67%
  Population Normal (%): 92%
  Population Pyknosed Nuclei (%): 14%
  Population Tubulin-Different-Phenotype (%): 42%
  Total Cell Count: 427
[4]
  Population Apoptotic (%): 51%
  Population Fragmented Nuclei (%): 7%
  Population Healthy Nuclei (%): 80%
  Population Hoechst High Intensity Objects (%): 8%
  Population Mitochondria Different-Phenotype (%): 55%
  Population Mitotic Cells (%): 48%
  Population Normal (%): 91%
  Population Pyknosed Nuclei (%): 12%
  Population Tubulin-Different-Phenotype (%): 18%
  Total Cell Count: 356
[5]
  Population Apoptotic (%): 27%
  Population Fragmented Nuclei (%): 10%
  Population Healthy Nuclei (%): 77%
  Population Hoechst High Intensity Objects (%): 6%
  Population Membrane Permeable-Phenotype (%): 0%
  Population Mitochondria Different-Phenotype (%): 28%
  Population Mitotic Cells (%): 72%
  Population Normal (%): 93%
  Population Pyknosed Nuclei (%): 12%
  Population Tubulin-Different-Phenotype (%): 22%
  Total Cell Count: 595
[6]
  Population Apoptotic (%): 46%
  Population Fragmented Nuclei (%): 9%
  Population Healthy Nuclei (%): 82%
  Population Hoechst High Intensity Objects (%): 7%
  Population Mitochondria Different-Phenotype (%): 44%
  Population Mitotic Cells (%): 53%
  Population Normal (%): 92%
  Population Pyknosed Nuclei (%): 7%
  Population Tubulin-Different-Phenotype (%): 18%
  Total Cell Count: 447
[7]
  Population Apoptotic (%): 35%
  Population Fragmented Nuclei (%): 7%
  Population Healthy Nuclei (%): 78%
  Population Hoechst High Intensity Objects (%): 4%
  Population Membrane Permeable-Phenotype (%): 0%
  Population Mitochondria Different-Phenotype (%): 44%
  Population Mitotic Cells (%): 64%
  Population Normal (%): 95%
  Population Pyknosed Nuclei (%): 13%
  Population Tubulin-Different-Phenotype (%): 27%
  Total Cell Count: 506
[8]
  Population Apoptotic (%): 61%
  Population Fragmented Nuclei (%): 13%
  Population Healthy Nuclei (%): 79%
  Population Hoechst High Intensity Objects (%): 7%
  Population Mitochondria Different-Phenotype (%): 39%
  Population Mitotic Cells (%): 38%
  Population Normal (%): 92%
  Population Pyknosed Nuclei (%): 7%
  Population Tubulin-Different-Phenotype (%): 11%
  Total Cell Count: 425
[9]
  Population Apoptotic (%): 18%
  Population Fragmented Nuclei (%): 11%
  Population Healthy Nuclei (%): 81%
  Population Hoechst High Intensity Objects (%): 3%
  Population Membrane Permeable-Phenotype (%): 0%
  Population Mitochondria Different-Phenotype (%): 20%
  Population Mitotic Cells (%): 81%
  Population Normal (%): 96%
  Population Pyknosed Nuclei (%): 6%
  Population Tubulin-Different-Phenotype (%): 13%
  Total Cell Count: 946
[10]
  Population Apoptotic (%): 32%
  Population Healthy Nuclei (%): 80%
  Population Hoechst High Intensity Objects (%): 4%
  Population Mitochondria Different-Phenotype (%): 22%
  Population Mitotic Cells (%): 67%
  Population Normal (%): 95%
  Population Pyknosed Nuclei (%): 7%
  Population Tubulin-Different-Phenotype (%): 12%
  Total Cell Count: 572
[11]
  Population Apoptotic (%): 30%
  Population Fragmented Nuclei (%): 18%
  Population Healthy Nuclei (%): 74%
  Population Hoechst High Intensity Objects (%): 5%
  Population Membrane Permeable-Phenotype (%): 0%
  Population Mitochondria Different-Phenotype (%): 24%
  Population Mitotic Cells (%): 69%
  Population Normal (%): 94%
  Population Pyknosed Nuclei (%): 6%
  Population Tubulin-Different-Phenotype (%): 14%
  Total Cell Count: 753
[12]
  Population Apoptotic (%): 37%
  Population Fragmented Nuclei (%): 14%
  Population Healthy Nuclei (%): 79%
  Population Hoechst High Intensity Objects (%): 2%
  Population Mitochondria Different-Phenotype (%): 27%
  Population Mitotic Cells (%): 62%
  Population Normal (%): 97%
  Population Pyknosed Nuclei (%): 5%
  Population Tubulin-Different-Phenotype (%): 12%
  Total Cell Count: 616
